The nature of series [1]: Cytotoxicity against human CRL2813 cells after 5 days by SRB assay. The series is classed as functional, cell-based. The conditions noted are these: CRL2813, 120 h. The method, boiled down:
(§1)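 CRL-2813 melanoma or NIH/3T3 fibroblasts seeded in 96-well plates, exposed 5 days to 0.5–20 μM compound; fixed in cold 10% TCA, bound sulforhodamine B measured. % growth = 100×(T−T0)/(C−T0). IC50 derived; triplicate, three independent experiments.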
For orientation: The SRB assay estimates cell density from bound dye.

Series [2] in a line: Ratio of IC50 for human CRL2813 cells after 3 days by SRB assay in presence of HRI-targeting siRNA to IC50 for human CRL2813 cells after 3 days by SRB assay in presence of non-targeting siRNA. In kind it is functional. In outline: (§2)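 CRL-2813 cells transiently transfected (Lipofectamine 2000) with HRI-targeting or non-targeting siRNA, then treated with compound dose range; proliferation by SRB after 3 days. IC50 calculated per siRNA condition; ratio is HRI-siRNA over non-targeting IC50. Triplicate, three independent experiments; mean±S.E.M.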

For series [3], the target named is Eukaryotic translation initiation factor 2-alpha kinase 1 (Homo sapiens) (UniProt Q9BQI3). As to the kind of experiment: Activation of HRI in human CRL-2813-pBISA-DL(ATF-4) reporter cells assessed as eIF2alpha phosphorylation after 8 to 32 hrs by dual-luciferase reporter gene assay. The method, boiled down: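 Reporter CRL-2813-pBISA-DL(ATF-4) cells incubated with compounds for 8, 16 or 32 h. Firefly/renilla luciferase ratio measured by dual luciferase assay and normalized to vehicle-treated cells.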
Chain of Eukaryotic translation initiation factor 2-alpha kinase 1 (Homo sapiens) (Q9BQI3 whole entry): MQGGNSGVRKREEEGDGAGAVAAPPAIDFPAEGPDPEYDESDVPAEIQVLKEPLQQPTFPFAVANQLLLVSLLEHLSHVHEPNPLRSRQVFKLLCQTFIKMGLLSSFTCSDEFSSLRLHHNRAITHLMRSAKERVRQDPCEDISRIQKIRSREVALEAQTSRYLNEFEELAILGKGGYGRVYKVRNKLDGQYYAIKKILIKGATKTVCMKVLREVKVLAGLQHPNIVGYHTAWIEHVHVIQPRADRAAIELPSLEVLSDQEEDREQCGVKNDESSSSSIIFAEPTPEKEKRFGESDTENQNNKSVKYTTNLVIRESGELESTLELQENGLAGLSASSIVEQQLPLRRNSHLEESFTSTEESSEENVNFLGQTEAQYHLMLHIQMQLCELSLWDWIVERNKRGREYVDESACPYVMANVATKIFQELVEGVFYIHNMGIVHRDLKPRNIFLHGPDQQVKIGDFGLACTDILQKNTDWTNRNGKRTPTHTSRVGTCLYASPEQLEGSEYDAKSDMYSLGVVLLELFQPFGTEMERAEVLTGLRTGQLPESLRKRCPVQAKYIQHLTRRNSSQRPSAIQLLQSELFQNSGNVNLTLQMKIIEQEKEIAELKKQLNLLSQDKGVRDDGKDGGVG
On the technique in general: Reporter assays use an easily measured gene product as a stand-in for the process of interest.

The nature of series [4]: Antiproliferative activity against human CRL2813 cells after 3 days by SRB assay in presence of HRI-targeting siRNA. In kind it is functional, cell-based. The conditions noted are these: CRL2813, 72 h. In outline: as §2
The target of series [5] is Eukaryotic translation initiation factor 2-alpha kinase 1 (Homo sapiens) (UniProt Q9BQI3). Put plainly: Activation of HRI in human CRL-2813-pBISA-DL(ATF-4) reporter cells assessed as concentration required to obtain F-luciferase expression/R-luciferase expression ratio 3. In outline:
(§3)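 Stably transfected CRL-2813-pBISA-DL(ATF-4) reporter cells treated with compounds in dose-response; firefly and renilla luciferases read by dual glow luciferase kit. Activity = firefly/renilla (F/R) ratio normalized to DMSO-treated wells (set at 1). Triplicate points fitted to logistic sigmoidal model by nonlinear least squares; C3X = concentration giving F/R = 3, Emax = maximal F/R.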

Series [6] shares this target. As to the kind of experiment: Activation of HRI in human CRL-2813-pBISA-DL(ATF-4) reporter cells assessed as reduction of ternary complex at 30 uM by dual-luciferase reporter gene assay relative to control. The method, boiled down:
as §3

Series [7] can be described thus: Antiproliferative activity against human CRL2813 cells after 3 days by SRB assay in presence of non-targeting siRNA. The series is classed as functional, cell-based. The note with it: CRL2813, 72 h. In outline: as §2
Series [8] is described as follows: Selectivity ratio of IC50 for mouse NIH/3T3 cells to IC50 for human CRL2813 cells. The series is classed as ADME, cell-based. The conditions noted are these: NIH/3T3 cells and CRL2813 cells, read-out: Ratio IC50.
The subject of a further series is NIH3T3. As to the kind of experiment: Cytotoxicity against mouse NIH/3T3 cells after 5 days by SRB assay. In kind it is cell-based. The note with it: NIH3T3, 120 h. In outline: as §1
Series [9] is described as follows: Ratio of IC50 for human CRL2813 cells after 3 days by SRB assay in presence of HRI-targeting siRNA to IC50 for human CRL2813 cells after 3 days by SRB assay in presence of non-targeting siRNA.
The target of series [10] is Eukaryotic translation initiation factor 2-alpha kinase 1 (Homo sapiens) (UniProt Q9BQI3). As to the kind of experiment: Activation of HRI in human CRL2813 cells assessed as reduction in cyclin D1 protein expression at 10 uM after 6 hrs by Western blotting analysis. In kind it is cell-based. The method, boiled down:
(§4)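 CRL-2813 melanoma cells grown in serum-containing medium without antibiotics to 70% confluence, treated 6 h (10 μM for CHOP/cyclin D1), lysed in M-PER on ice 30 min, protein by BCA. Equal protein on SDS-PAGE, probed with anti-pS51-eIF2α rabbit mAb, anti-total eIF2α mouse mAb, anti-CHOP, anti-cyclin D1, anti-actin. Three independent experiments.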

Series [11] shares this target. Put plainly: Activation of HRI in human CRL2813 cells assessed as eIF2alpha phosphorylation after 6 hrs by Western blotting analysis. In kind it is cell-based. In outline: as §4
On the technique in general: Immunoblotting shows a protein as a band on a membrane.

The target is the same in series [12]. As to the kind of experiment: Activation of HRI in human CRL-2813-pBISA-DL(ATF-4) reporter cells assessed as eIF2alpha phosphorylation after 10 hrs by dual-luciferase reporter gene assay in presence of siRNA relative to control. The method, boiled down: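 CRL-2813-pBISA-DL(ATF-4) reporter cells transiently transfected (Lipofectamine 2000) with HRI-targeting or non-targeting siRNA for 48 h, then treated with compounds or DMSO for 10 h. Firefly/renilla ratio by dual luciferase assay, normalized to vehicle. Triplicate, three independent experiments; mean±S.E.M.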

The subject of series [13] is MCF7. Put plainly: Antiproliferative activity against human MCF7 cells after 5 days by SRB assay in presence of non-targeting siRNA. In kind it is functional, cell-based. The note with it: MCF7, 120 h.
Series [14] can be described thus: Antiproliferative activity against human CRL2813 cells after 5 days by SRB assay in presence of HRI-targeting siRNA. The conditions noted are these: CRL2813, 120 h. The series is classed as functional, cell-based.
The target in series [15] is Eukaryotic translation initiation factor 2-alpha kinase 1 (Homo sapiens) (UniProt Q9BQI3). Put plainly: Activation of HRI in human CRL2813 cells assessed as increase in CHOP mRNA expression at 7.5 to 15 uM after 6 hrs by RT-PCR analysis. The series is classed as cell-based. In outline:
(§5)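 CRL-2813 cells incubated with 7.5 or 15 μM compound for 6 h; CHOP and cyclin D1 mRNA measured by real-time PCR. Each run in triplicate, mean of three independent experiments ±S.E.M.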

The target is the same in series [16]. As to the kind of experiment: Activation of HRI in human CRL2813 cells assessed as reduction in cyclin D1 mRNA expression at 7.5 to 15 uM after 6 hrs by RT-PCR analysis. The series is classed as cell-based. The method, boiled down: as §5
Series [17] can be described thus: Antiproliferative activity against human CRL2813 cells after 5 days by SRB assay in presence of non-targeting siRNA. In kind it is functional, cell-based. The note with it: CRL2813, 120 h.
In series [18] the test system is MCF7. As to the kind of experiment: Antiproliferative activity against human MCF7 cells after 5 days by SRB assay in presence of HRI-targeting siRNA. The series is classed as functional, cell-based. The conditions noted are these: MCF7, 120 h.
In series [19] the target is Eukaryotic translation initiation factor 2-alpha kinase 1 (Homo sapiens) (UniProt Q9BQI3). Put plainly: Activation of HRI in human CRL2813 cells assessed as increase in CHOP protein expression at 10 uM after 6 hrs by Western blotting analysis. The series is classed as cell-based. The method, boiled down: as §4

Active and inactive are the calls of the source. The calls are words filed in the database; no cut-off is given here.

`O=C(Nc1cccc(C(F)(F)F)c1)N[C@H]1CC[C@H](Oc2ccccc2F)CC1`: the IC50 is 2.45 µM in series [1], 21.9 µM in [4] and 2.8 µM in series [7]. Also, in [2], the “Ratio IC50” value is 7. In addition, the result in [3] was Active. Moreover, in series [5], the Activity turned out to be 3.2 µM. In addition, the Ratio in series [6] was found to be 7.98.
As to `O=C(Nc1cccc(C(F)(F)F)c1)N[C@H]1CC[C@H](Oc2ccc(OC(F)(F)F)cc2)CC1`, the IC50 in series [1] amounted to 0.69 µM; in series [4] it was 4.9 µM; in [7], 0.85 µM; in the series on NIH3T3, 3.4 µM. The Activity in [5] was 1.5 µM. For the same compound, the selectivity ratio in series [8] stood at 4.9. Moreover, the Ratio in series [6] turned out to be 14.4.
For the compound `O=C(Nc1cccc(C(F)(F)F)c1)N[C@H]1CC[C@H](Oc2cccc(C(F)(F)F)c2)CC1`, the IC50 in [1] is 1.3 µM; in series [4] it was 4.9 µM; in [7] it was 1.05 µM; in the series on NIH3T3, 3.3 µM. In addition, the Activity in series [5] turned out to be 1.1 µM. Besides, the selectivity ratio in series [8] amounted to 2.5. For the same compound, in series [6], the Ratio turned out to be 26.
As for `O=C(Nc1cccc(C(F)(F)F)c1)N[C@H]1CC[C@H](Oc2ccc(C(F)(F)F)cc2)CC1`, the IC50 amounted to 0.46 µM in [1], 5 µM in series [4], 0.66 µM in series [7] and 3.4 µM in the series on NIH3T3. The Activity in [5] was found to be 0.3 µM. The selectivity ratio in series [8] worked out at 7.4. For the same compound, in series [6], the Ratio came to 25.1.
Consider `O=C(Nc1ccc([N+](=O)[O-])cc1)N[C@H]1CC[C@H](Oc2ccc(F)cc2)CC1`, for which the IC50 was 2.3 µM in [1]; 9.8 µM with MCF7 [13]; 12.2 µM in [14]; 5.2 µM in [17]; more than 30 µM with MCF7 [18]. Besides, the “Ratio IC50” value in [9] is listed as 1.7. Besides, the result in series [10], in [11], in [15], in [16] and in series [19] was Active. The Activity in series [5] was found to be 6.7 µM. Besides, in series [12], the outcome was inactive. The Ratio in [6] came to 9.
As for `O=C(Nc1ccc(OC(F)(F)F)cc1)N[C@H]1CC[C@H](Oc2ccc(F)cc2)CC1`, the IC50 in series [1] is 2.7 µM; in the series on MCF7 [13], 9.2 µM; in [14] it was 7.4 µM; in series [17] it was 3.3 µM; with MCF7 [18], 30 µM; in the series with NIH3T3, 13.6 µM. Moreover, the “Ratio IC50” value in series [9] is reported as 1.7. Moreover, the outcome in series [10], in [11], in series [15], in series [16] and in [19] was Active. In addition, in series [5], the Activity was 0.7 µM. For the same compound, in [8], the selectivity ratio came to 5. Further, the outcome in series [12] was inactive. The Ratio in series [6] stood at 15.3.
Consider `O=C(Nc1ccc(C(F)(F)F)cc1)N[C@H]1CC[C@H](Oc2ccc(F)cc2)CC1`, for which the half-maximal inhibitory concentration (IC50) in series [1] was 2.8 µM; with MCF7 [13], 8.4 µM; in series [14] it was 6.5 µM; in series [17], 3.1 µM; in the series with MCF7 [18], 29.5 µM. Besides, in [9], the “Ratio IC50” value came out at 1.7. Besides, the result in [10], in series [11], in series [15], in series [16] and in series [19] was Active. Further, the Activity in series [5] is 1.6 µM. Further, the result in [12] was inactive. The Ratio in [6] is 14.
On to `O=C(Nc1cccc(C(F)(F)F)c1)N[C@H]1CC[C@H](Oc2cccc(F)c2)CC1`, for which the concentration for half-maximal inhibition (IC50) in series [1] is 2.4 µM; in series [4] it was 29.9 µM; in series [7], 4.3 µM. In series [2], the “Ratio IC50” value came out at 7. In [3], the result was Active. Moreover, in series [5], the Activity stood at 2.6 µM. Moreover, the Ratio in [6] amounted to 7.23.
On to `O=C(Nc1cccc(C(F)(F)F)c1)N[C@H]1CC[C@@H](Oc2ccc(F)cc2)CC1`, for which the IC50 in series [1] amounted to 2.6 µM; in series [4], 10.4 µM; with MCF7 [13] it was 11.3 µM; in series [14] it was 10.4 µM; in series [7] it was 6 µM; in series [17], 6 µM. In addition, the IC50 with MCF7 [18] was more than 30 µM. In [9], the “Ratio IC50” value was 1.7. For the same compound, the outcome in [10], in [11], in series [15], in [16] and in [19] was Active. The Activity in series [5] was found to be 4.5 µM. Further, in series [12], the outcome was inactive. In addition, in [6], the Ratio is 11.8.

What is called IC50 is the concentration at which inhibition is half-maximal.

These data come from ChEMBL document CHEMBL3098030, “Explorations of substituted urea functionality for the discovery of new activators of the heme-regulated inhibitor kinase” (J Med Chem, 2013).
